MrgX1 allo act: positive allosteric modulators of MrgX1, primary screen, HEK293 cells, Fluo-4 calcium flux. B-score at 10 µM. FDSS; active compounds read high. hit rate 0.63% among 310,000;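 active means plate-corrected calcium response at least 3 library SD above typical, normal starting fluorescence, not activating the receptor alone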;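 further: compound read alongside a low EC10 to EC30 dose of BAM8-22 agonist; peak minus trough fluorescence over baseline measured at the second addition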
Target sequence (Q96LB2 whole entry, looked up): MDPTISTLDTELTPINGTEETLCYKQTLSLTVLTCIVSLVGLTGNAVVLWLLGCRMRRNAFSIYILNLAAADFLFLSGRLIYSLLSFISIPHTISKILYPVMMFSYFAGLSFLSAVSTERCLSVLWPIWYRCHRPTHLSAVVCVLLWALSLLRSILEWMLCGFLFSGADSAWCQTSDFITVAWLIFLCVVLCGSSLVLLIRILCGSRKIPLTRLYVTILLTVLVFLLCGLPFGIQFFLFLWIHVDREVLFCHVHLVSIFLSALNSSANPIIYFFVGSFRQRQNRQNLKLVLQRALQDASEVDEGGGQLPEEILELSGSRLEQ
RGS4 inh: RGS4 inhibitors, primary screen, cell-based, HEK293 M3R inducible RGS4, calcium flux. Regulator of G-protein signaling 4 (Homo sapiens), P49798. hit rate 0.45% among 310,000. B-score at 10 µM. Fluo-4 calcium flux; active compounds read high; triggered by carbachol at its EC20. AID 463165, 2010;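 active means B-score, a plate-corrected calcium signal, over three deviations above library mean, with baseline fluorescence within five deviations of library mean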;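 further: RGS4 expression induced by doxycycline in cells with stable M3 receptor; B-score is computed from the integrated fluorescence ratio over baseline after carbachol; higher B-score means a larger calcium signal and so more RGS4 inhibition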
Target sequence (P49798 whole entry, looked up): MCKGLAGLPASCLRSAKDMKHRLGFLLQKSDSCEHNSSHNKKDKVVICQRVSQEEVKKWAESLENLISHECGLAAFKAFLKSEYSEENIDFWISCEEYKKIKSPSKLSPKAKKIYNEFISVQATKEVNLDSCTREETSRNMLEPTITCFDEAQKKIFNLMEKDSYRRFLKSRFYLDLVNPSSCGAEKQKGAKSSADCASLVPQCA
MrgX1 agonist: agonists of human MrgX1 receptor, primary screen, HEK293 cells, Fluo-4 calcium flux. hit rate 0.44% among 310,000. B-score at 10 µM. Fluo-4 calcium fluorescence, agonist mode; active compounds read high;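 active means calcium response B-score plate-corrected fluorescence ratio at least 3 library SD, with starting fluorescence B-score inside 5 SD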
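Material – MrgX1-expressing HEK293 cells · Input – 15,000 cells seeded per well · Dosing – compound as first of three additions · Times – overnight seeding, then 1 h dark dye loading · Measured by – kinetic Fluo-4 NW fluorescence of intracellular calcium · Read-out – B-scored fluorescence response ratio · Benchmarks – positive and negative control wells on each plate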
RGS4 pot: RGS4 potentiators or activators, primary screen, cell-based, HEK293 M3R inducible RGS4, calcium flux; carbachol calcium flux Fluo4; active compounds read low; B-score at 10 µM; hit rate 0.92% among 310,000;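 active means B-score of the integrated calcium signal more than 4 SD below the library mean, with starting fluorescence not abnormally high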;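 further: negative B-score means reduced calcium response which marks RGS4 activation or potentiation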
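Detection: kinetic calcium fluorescence imaging with Fluo4-AM dye, 2 µM / Material: HEK293 cells with stable M3R and inducible RGS4 / Schedule: recording 10 s baseline at 1 Hz, 100 s post-agonist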
MrgX1 antag: antagonists of human MrgX1 receptor, primary screen, HEK293 cells, Fluo-4 calcium flux; BAM8-22 antagonism; active compounds read low; B-score at 10 µM; hit rate 1.3% among 310,000;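 active means calcium-response B-score plate-corrected more than 3 library SD below zero, starting fluorescence within 5 deviations, no agonist response on first addition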;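 further: peak minus trough fluorescence over baseline after final BAM8-22 challenge near maximal dose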
MrgX1 antag conf: MrgX1 receptor antagonists, duplicate retest, confirmation, HEK293 cells, Fluo-4 calcium flux. remaining BAM8-22 calcium response % of control (active compounds read low), % at 10 µM. AID 602420, 2012. hit rate 19% among 2,300. BAM8-22 calcium flux; active compounds read low. shares compounds with MrgX1 antag;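 active means remaining agonist calcium response no higher than 100% minus 3 SD of agonist-only control wells, with starting fluorescence near control levels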;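 further: agonist BAM8-22 given at a near maximal EC90 to ECmax level; peak minus minimum fluorescence divided by baseline after agonist addition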
HEK293 Ca flux: nonspecific calcium signal in parental HEK293, confirmation, counter-screen for MrgX1 antagonist project, parental HEK293 cells, Fluo-4 calcium flux. AID 624111, 2012. Fluo-4 calcium fluorescence, FDSS. fluorescence ratio F(max-min)/F0 at 10 µM. hit rate 2% among 4,000. shares compounds with MrgX1 antag;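 active means duplicate-averaged calcium fluorescence ratio at least three times the standard deviation of buffer wells, a nonspecific response in parental cells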
HEK293 Ca counter: calcium response in parental HEK293 cells, primary screen, counter-screen for MrgX1 allosteric activator project, cell-based, Fluo-4 calcium flux, duplicate; AID 624114, 2012; shares compounds with MrgX1 antag; hit rate 0.4% among 4,000; fluorescence ratio F(max-min)/F0 at 10 µM; Fluo-4 fluorescence ratio; active compounds read high;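 active means calcium fluorescence ratio, averaged over duplicates, at least 3 SD of the buffer-well ratio, meaning a nonspecific response in receptor-free cells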;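 further: untransfected parental HEK293 lacking MrgX1 used as counterscreen for MrgX1 allosteric activators; fluorescence change taken during the second addition on a kinetic imager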
HEK293 Ca cntr2: calcium response in parental HEK293 cells, primary screen, counter-screen for MrgX1 agonist project, cell-based, Fluo-4 calcium flux, duplicate, agonist mode; shares compounds with MrgX1 antag; Fluo-4 calcium fluorescence (FDSS); active compounds read high; fluorescence ratio F(max-min)/F0 at 10 µM; hit rate 8.7% among 4,000; AID 624115, 2012;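 active means calcium fluorescence ratio at least three times the spread of buffer wells, meaning a non-specific response in parental cells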
The depositor's hits bear a star; i = inactive; x = not tested or not shown. Sampled rows, rich in hits. Any-hit rate of the full collection: about 3.5%.

SMILES	MrgX1 allo act	RGS4 inh	MrgX1 agonist	RGS4 pot	MrgX1 antag	MrgX1 antag conf	HEK293 Ca flux	HEK293 Ca counter	HEK293 Ca cntr2
Cc1ccc(NC2=NCC(=O)N2C2CCCC2)cc1	i	i	i	i	i	x	x	x	x
CC1(C)CC(O)CC(C)(C)N1CC(O)COCc1ccccc1 (centres undefined)	i	i	i	i	i	x	x	x	x
Cn1cnc(S(=O)(=O)N2CCN(C(c3ccc(F)cc3)c3ccc(F)cc3)CC2)c1	i	i	i	i	i	x	x	x	x
CC1(C)Cc2c(cnn2-c2ccc(F)cc2)C(NC(=O)C2=NNC(=O)CC2)C1 (centres undefined)	i	i	i	i	i	x	x	x	x
O=C(COC(=O)c1cccs1)c1ccc2ccccc2c1	i	i	i	i	-5.6*	i	i	i	i
CCCSc1cc(N2CCCC2)nc(-c2ccccc2)n1	i	i	i	i	-5.7*	i	i	i	i
CCC(C)(C)NC(=O)CN(Cc1ccccc1Cl)C(=O)CCC(=O)Nc1cc(C)ccn1	i	i	i	i	i	x	x	x	x
CCCn1c(SCC(=O)NCc2ccc(OC)cc2)n[nH]c1=O	i	i	i	i	i	x	x	x	x
COc1ccccc1N1CCN(C(=O)C2CCCO2)CC1 (centres undefined)	i	i	i	i	-8.2*	i	i	i	i
Nc1c(C(=O)Nc2ccccc2F)sc2nc(-c3ccco3)ccc12	i	i	i	i	-5.3*	78%*	i	i	i
Cc1cc(S(=O)(=O)Nc2ccc(C(=O)N3CCN(c4ccccc4O)CC3)cc2)ccc1F	i	i	i	i	-4.7*	82%*	i	i	i
COc1ccc(Nc2cc3n(c(=O)n2)CCc2cc(OC)c(OC)cc2-3)c(C)c1	i	i	i	i	-6.3*	i	i	i	i
O=C(CS(=O)(=O)Nc1ccc(F)cc1Cl)Nc1ccc(F)cc1Cl	i	i	i	i	i	x	x	x	x
Cc1ccccc1-c1nnnn1C1CCS(=O)(=O)C1 (centres undefined)	i	i	i	i	-6.4*	i	i	i	i
CCCN(CCC)CCCNC(=O)C1c2cc(OC)c(OC)cc2C(=O)N(C)C1c1cccnc1 (centres undefined)	i	i	i	i	i	x	x	x	x
COCC(C)n1c(C)cc(C(=O)CSc2nc3ccccc3c(=O)[nH]2)c1C (centres undefined)	i	i	i	i	-7.7*	i	i	i	i
COc1cc(CN2CCCC(N3CCc4ccccc4C3)C2)c(Cl)cc1O (centres undefined)	i	i	i	i	i	x	x	x	x
Clc1ccccc1Cn1nnc2c(NCC3CC3)ncnc21	i	i	i	i	-7.5*	i	i	i	i
CS(=O)(=O)N1N=C(c2ccccc2)CC1c1ccc2c(c1)OCO2 (centres undefined)	i	i	i	i	i	x	x	x	x
O=C(NCCCn1ccnc1)Nc1ccc2c(c1)OCO2	i	i	i	i	i	x	x	x	x
Brc1ccc2c(c1)OCCOCCOCCOCCOCCOCCO2	i	i	i	i	i	x	x	x	x
CCn1c(SCC(=O)NC2CCCCC2)nnc1-c1cccnc1	i	i	i	i	i	x	x	x	x
O=C(N/N=C/c1c(O)ccc2ccccc12)c1ccc(CO)nc1	i	i	i	i	i	x	x	x	x
CC1CN2C(c3ccc(Cl)cc3)=CSC2=N1 (centres undefined)	i	i	i	i	i	x	x	x	x
Cc1nc2sc(C(c3ccco3)N3CCC(C)CC3)c(O)n2n1 (centres undefined)	i	i	i	i	-5.2*	i	i	i	i
SMILES	MrgX1 allo act	RGS4 inh	MrgX1 agonist	RGS4 pot	MrgX1 antag	MrgX1 antag conf	HEK293 Ca flux	HEK293 Ca counter	HEK293 Ca cntr2
CCC(C)(C)c1ccc(OCCN2C(=O)NC(C)(C)C2=O)cc1	i	i	i	i	i	x	x	x	x
CCOC(=O)c1sc2nc(NC(=O)C(C)(C)C)sc2c1C	i	i	i	i	-5.1*	79%*	i	i	i
C1CC(CN2CCOCC2)CN(Cc2nc(CC3CC3)no2)C1 (centres undefined)	i	i	i	i	i	x	x	x	x
Cc1cc(SCc2cccc(C(F)(F)F)c2)nc(=O)[nH]1	i	i	i	i	i	x	x	x	x
O=C(C1CCN(C2CCN(Cc3ccc4c(c3)CCO4)CC2)CC1)N1CCOCC1	i	i	i	i	i	x	x	x	x
O=C(Nc1ccc(OC(F)(F)F)cc1)Oc1ccccc1N1CCCCC1	i	i	i	i	-5.4*	i	i	i	i
CCOC(=O)C1CCCN(C(=O)Cc2ccc(OC)c(OC)c2)C1 (centres undefined)	i	i	i	i	-4.8*	i	i	i	i
N#CC(C#N)=C(Nc1ccc(F)cc1)SCc1cccc(Br)c1	i	i	i	i	i	x	x	x	x
O=C(O)CNC(=O)C(CS)Cc1ccccc1 (centres undefined)	i	x	i	x	-8.6*	i	i	i	i
Cc1cccc(N(C)S(=O)(=O)c2cccc3nsnc23)c1	i	i	i	i	-5*	i	i	i	i
Cc1[nH]c2ccc(C(=O)OC(C)C(=O)NC3(C#N)CCCCC3)cc2c1C (centres undefined)	i	i	i	i	-6*	i	i	i	i
COc1ccc(NC(=O)CSc2nc(=O)n(CCN3CCOCC3)c3c2CCC3)c(OC)c1	i	i	i	i	-7.6*	i	i	i	i
O=C(CCc1ccccc1)Nc1cc(C(F)(F)F)ccc1Cl	i	i	i	i	-4.5*	i	i	i	i

Bioassay records (PubChem BioAssay)
